Measured values from ChEMBL document CHEMBL1122273, “5-sulfamoylorthanilic acids, a sulfonamide series with salidiuretic activity” (J Med Chem, 1983).

Assays:
Canis familiaris [1] = assay: Saluretic activity in the dog measured as concentration of K+ in urinary excretion (2 animals/dose) at (dose 0.4 mg/Kg, perorally); type: functional, Canis lupus familiaris, Urine
In short: (§1)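 Male beagles trained to the procedures, food withdrawn 24 h before, tap water ad libitum. Bladder emptied by catheter, then 20 mL/kg tap water by stomach tube, plus 4 mL/kg orally at each hourly catheterization up to 8 h. The first 2 h of urine served as control. Compound given orally after the second catheterization. Urine from 1–6 h post-dose pooled; Na⁺ and K⁺ by flame photometry, Cl⁻ argentometrically, in mequiv/kg.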

Rattus norvegicus [2] = organism: Rattus norvegicus; assay: Saluretic activity in the rat measured as concentration of K+ in urine; type: functional
In short: (§2)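 Rats deprived of food 24 h, water ad libitum, dosed 50 mg/kg by stomach tube as suspension in 2% starch, no extra water load. Groups of three in diuresis funnels; urine over first 5 h collected. Na⁺ and K⁺ by flame photometry, Cl⁻ argentometrically; expressed as mequiv/kg.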

Rattus norvegicus [3] = organism: Rattus norvegicus; assay: Diuretic activity in the rats, determined by a modified Lipschitz test; type: functional, Urine
In short: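 Modified Lipschitz test: rats deprived of water 24 h, grouped in threes of similar weight in diuresis funnels. Oral dose of 50 mg/kg, suspended in 2% starch solution, by stomach tube.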

Rattus norvegicus [4] = organism: Rattus norvegicus; assay: Saluretic activity in the rat measured as concentration of chloride in urine; type: functional; in short: as §2
Canis familiaris [5] = assay: Saluretic activity in the dog measured as concentration of Cl - in urinary excretion (2 animals/dose) at (dose 1.56 mg/Kg, perorally); type: functional, Canis lupus familiaris, Urine; in short: as §1
[6] = Partion coefficient in octanol/H2O system at pH=7; type: physicochemical
In short: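 Partition between octanol and Britton-Robinson buffer, measured across pH 0–13; value read at pH 7.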

Rattus norvegicus [7] = organism: Rattus norvegicus; assay: Saluretic activity in the rat measured as concentration of Na+ in urine; type: functional; in short: as §2
[8] = Dissociation constant, pK2 was determined using sodium salt
Canis familiaris [9] = assay: Saluretic activity in the dog measured as concentration of Cl - in urinary excretion (2 animals/dose) at (dose 0.1 mg/Kg, perorally); type: functional, Canis lupus familiaris, Urine; in short: as §1
Canis familiaris [10] = assay: sodium excretion collected at 7-24 hr time after oral administration in dog (four animals per dose) at dose 1.56 mg/kg.; type: functional, Canis lupus familiaris
In short: (§3)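 Trained male beagles, four per dose, fasted 24 h with tap water ad libitum. After bladder emptying, given 20 mL/kg tap water by stomach tube, then 4 mL/kg at each hourly catheterization; 2 h control collection, then oral dosing. Urine volume and Na⁺ (flame photometry) reported for 1–6, 7–24 and 1–24 h post-dose periods.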

[11] = It is the ratio, measured as saluretic activity in the dog as concentration of Cl- in urinary excretion (dose 0.1 mg/Kg, perorally) to that of (Na+)+(K+); type: functional, Urine
In short: (§4)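 Trained male beagles, fasted 24 h with tap water ad libitum. Bladder emptied by catheter, then 20 mL/kg tap water by stomach tube, with 4 mL/kg water at each hourly catheterization up to 8 h. The first 2 h of urine served as control. Oral dosing came after the second catheterization, and 1–6 h urine was pooled. Na⁺ and K⁺ were measured by flame photometry, Cl⁻ argentometrically, in mequiv/kg.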

Canis familiaris [12] = assay: Saluretic activity in the dog measured as concentration of Na+ in urinary excretion (2 animals/dose) at (dose 1.56 mg/Kg, perorally); type: functional, Canis lupus familiaris, Urine
In short: (§5)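 Male beagles trained to rest on a table and to accept stomach tube and catheter. Food withdrawn 24 h before, tap water ad libitum. Bladder emptied by catheter, then 20 mL/kg tap water by stomach tube. Catheterized hourly up to 8 h with 4 mL/kg water orally each time; first 2 h urine served as control. Oral dosing after second catheterization. Pooled 1–6 h urine; Na⁺/K⁺ by flame photometry, Cl⁻ argentometrically.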

Canis familiaris [13] = assay: Diuretic activity in the dog (2 animals/dose) at (dose 0.1 mg/Kg), when administered perorally; type: functional, Canis lupus familiaris, Urine; in short: as §4
[14] = It is the ratio, measured as saluretic activity in the dog as concentration of Na+ in urinary excretion (dose 0.1 mg/Kg, perorally) to that of K; type: functional, Urine; in short: as §4
Canis familiaris [15] = assay: Diuretic activity in the dog (2 animals/dose) at (dose 0.4 mg/Kg), when administered perorally; type: functional, Canis lupus familiaris, Urine; in short: as §4
Canis familiaris [16] = assay: Saluretic activity in the dog measured as concentration of Cl - in urinary excretion (2 animals/dose) at (dose 0.4 mg/Kg, perorally); type: functional, Canis lupus familiaris, Urine; in short: as §1
[17] = Solubility of compound in water was determined; type: physicochemical; conditions: buffer
Canis familiaris [18] = assay: Urinary excretion collected at 7-24 hr time after oral administration in dog (four animals per dose) at dose 0.39 mg/kg.; type: functional, Canis lupus familiaris, Urine; in short: as §3
[19] = It is the ratio, measured as saluretic activity in the dog as concentration of Na+ in urinary excretion (dose 0.4 mg/Kg, perorally) to that of K; type: functional, Urine; in short: as §4
Canis familiaris [20] = assay: Urinary excretion collected at 7-24 hr time after oral administration in dog (four animals per dose) at dose 6.25 mg/kg.; type: functional, Canis lupus familiaris, Urine; in short: as §3
Canis familiaris [21] = assay: Diuretic activity in the dog (2 animals/dose) at (dose 1.56 mg/Kg), when administered perorally; type: functional, Canis lupus familiaris, Urine; in short: as §4
Canis familiaris [22] = assay: sodium excretion collected at 1-24 hr time after oral administration in dog (four animals per dose) at dose 0.39 mg/kg.; type: functional, Canis lupus familiaris; in short: as §3
Canis familiaris [23] = assay: Saluretic activity in the dog measured as concentration of Na+ in urinary excretion (2 animals/dose) at (dose 0.1 mg/Kg, perorally); type: functional, Canis lupus familiaris, Urine; in short: as §5
Canis familiaris [24] = assay: Saluretic activity in the dog measured as concentration of K+ in urinary excretion (2 animals/dose) at (dose 0.1 mg/Kg, perorally); type: functional, Canis lupus familiaris, Urine; in short: as §1
Canis familiaris [25] = assay: Saluretic activity in the dog measured as concentration of K+ in urinary excretion (2 animals/dose) at (dose 1.56 mg/Kg, perorally); type: functional, Canis lupus familiaris, Urine; in short: as §1
[26] = Dissociation constant, pK1 was determined using sodium salt
Canis familiaris [27] = assay: urinary excretion collected at 1-24 hr time after oral administration in dog (four animals per dose) dosed at 3.12 mg/kg.; type: functional, Canis lupus familiaris, Urine
In short: (§6)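 Trained male beagles, four per dose, fasted 24 h with tap water ad libitum. The bladder was emptied by catheter, then 20 mL/kg tap water was given by stomach tube. Dogs were catheterized hourly with 4 mL/kg water orally each time, and the first 2 h served as control. Compound was given orally after the second catheterization. Urine volume and flame-photometric Na⁺ were measured over 1-6, 7-24 and 1-24 h.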

Canis familiaris [28] = assay: Saluretic activity in the dog measured as concentration of Cl - in urinary excretion (2 animals/dose) at (dose 0.025 mg/Kg, perorally); type: functional, Canis lupus familiaris, Urine; in short: as §1
Canis familiaris [29] = assay: urinary excretion collected at 1-24 hr time after oral administration in dog (four animals per dose) dosed at 0.05 mg/kg.; type: functional, Canis lupus familiaris, Urine; in short: as §6
Canis familiaris [30] = assay: sodium excretion collected at 1-6 hr time after oral administration in dog (four animals per dose) dosed at 0.39 mg/kg.; type: functional, Canis lupus familiaris; in short: as §3
[31] = It is the ratio, measured as saluretic activity in the dog as concentration of Cl- in urinary excretion (dose 1.56 mg/Kg, po) to that of (Na+)+(K+); type: functional, Urine; in short: as §4
Canis familiaris [32] = assay: sodium excretion collected at 1-6 hr time after oral administration in dog (four animals per dose) dosed at 3.12 mg/kg.; type: functional, Canis lupus familiaris; in short: as §3
Canis familiaris [33] = assay: Saluretic activity in the dog measured as concentration of Na+ in urinary excretion (2 animals/dose) at (dose 0.4 mg/Kg, perorally); type: functional, Canis lupus familiaris, Urine; in short: as §5

SMILES: NS(=O)(=O)c1cc(S(=O)(=O)[O-])c(NCc2ccco2)cc1Oc1ccccc1.[Na+]
- Saluretic activity (Canis familiaris [1]): 0.34 m equiv 6hr-1 kg-1
- Saluretic activity (Rattus norvegicus [2]): 2.1 m equiv 5hr-1 kg-1
- Diuretic activity (Rattus norvegicus [3]): 4.1 mL/kg
- Saluretic activity (Rattus norvegicus [4]): 9.6 m equiv 5hr-1 kg-1
- Saldiuretic activity (Canis familiaris [5]): 5.47 m equiv 6hr-1 kg-1
- Partition coefficient [6]: 0.12
- Saluretic activity (Rattus norvegicus [7]): 7 m equiv 5hr-1 kg-1
- pKa [8]: 10.2
- Saldiuretic activity (Canis familiaris [9]): 0.27 m equiv 6hr-1 kg-1
- Na+ excretion (Canis familiaris [10]): 0.48 mequiv kg-1
- Ratio [11]: 0.8
- Saluretic activity (Canis familiaris [12]): 4.89 m equiv 6hr-1 kg-1
- Diuretic activity (Canis familiaris [13]): 30 ml kg-1 6hr-1
- Ratio [14]: 1.2
- Diuretic activity (Canis familiaris [15]): 36.4 ml kg-1 6hr-1
- Saldiuretic activity (Canis familiaris [16]): 1.65 m equiv 6hr-1 kg-1
- Solubility [17]: 20%
- Urinary excretion (Canis familiaris [18]): 9.3 mL/kg
- Ratio [19]: 3.5
- Urinary excretion (Canis familiaris [20]): 38.3 mL/kg
- Diuretic activity (Canis familiaris [21]): 71.4 ml kg-1 6hr-1
- Na+ excretion (Canis familiaris [22]): 2.04 mequiv/kg
- Saluretic activity (Canis familiaris [23]): 1.19 m equiv 6hr-1 kg-1
- Saluretic activity (Canis familiaris [24]): 0.15 m equiv 6hr-1 kg-1
- Saluretic activity (Canis familiaris [25]): 1 m equiv 6hr-1 kg-1
- pKa [26]: 0.5

SMILES: CN(c1ccccc1)c1cc(NCc2ccco2)c(S(=O)(=O)[O-])cc1S(N)(=O)=O.[Na+]
- Saluretic activity (Canis familiaris [1]): 1.28 m equiv 6hr-1 kg-1
- Urinary excretion (Canis familiaris [27]): 102 mL/kg
- Saluretic activity (Rattus norvegicus [2]): 2.4 m equiv 5hr-1 kg-1
- Saldiuretic activity (Canis familiaris [28]): 0.75 mequiv kg-1 6hr-1
- Urinary excretion (Canis familiaris [29]): 50.6 mL/kg
- Diuretic activity (Rattus norvegicus [3]): 4.6 mL/kg
- Saluretic activity (Rattus norvegicus [4]): 9.4 m equiv 5hr-1 kg-1
- Saldiuretic activity (Canis familiaris [5]): 6.79 m equiv 6hr-1 kg-1
- Partition coefficient [6]: 0.28
- Saluretic activity (Rattus norvegicus [7]): 8.2 m equiv 5hr-1 kg-1
- pKa [8]: 10.5
- Saldiuretic activity (Canis familiaris [9]): 3.99 m equiv 6hr-1 kg-1
- Ratio [11]: 1.1
- Na+ excretion (Canis familiaris [30]): 5.26 mequiv kg-1
- Saluretic activity (Canis familiaris [12]): 5.74 m equiv 6hr-1 kg-1
- Diuretic activity (Canis familiaris [13]): 54.3 ml kg-1 6hr-1
- Ratio [14]: 4.3
- Diuretic activity (Canis familiaris [15]): 75.3 ml kg-1 6hr-1
- Saldiuretic activity (Canis familiaris [16]): 6.34 m equiv 6hr-1 kg-1
- Solubility [17]: 4%
- Ratio [31]: 1
- Ratio [19]: 4.1
- Diuretic activity (Canis familiaris [21]): 69.4 ml kg-1 6hr-1
- Na+ excretion (Canis familiaris [32]): 4.39 mequiv kg-1
- Saluretic activity (Canis familiaris [23]): 3.08 m equiv 6hr-1 kg-1
- Saluretic activity (Canis familiaris [24]): 0.72 m equiv 6hr-1 kg-1
- Saldiuretic activity (Canis familiaris [25]): 1.17 m equiv 6hr-1 kg-1
- Saluretic activity (Canis familiaris [33]): 5.26 m equiv 6hr-1 kg-1
- pKa [26]: 1
